{"source": "ChEMBL document CHEMBL1221391", "about": "“Identification of novel antitubercular compounds through hybrid virtual screening approach” (Bioorg Med Chem, 2010)"}
{"tested_on": "Mycobacterium tuberculosis", "assay": "Antitubercular activity against Mycobacterium tuberculosis H37Rv after 7 days", "type": "functional, organism-based", "settings": "168 h", "summary_of_the_method": "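MABA in 7H9 broth with 0.2% glycerol, 1.0 g/l Casitone, 10% OADC and 0.05% Tween 80, grown to OD600 0.4. Culture diluted 1:50 to give 2 × 10^5 CFU/ml. Twofold serial dilutions made from DMSO stock. Incubated 37 °C for 7 days, then alamar blue added and read after 24 h. MIC is the lowest concentration preventing the blue-to-pink change. Rifampicin reference.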", "units": {"MIC": "µM", "IC50": "µM"}}
{"compound": "S=C(c1ccc(Br)cc1)N1CCN(Cc2ccccc2)CC1", "MIC": 85.2}
{"compound": "Cc1ccc(C(=O)N2CCN(S(=O)(=O)c3ccccc3)CC2)cc1", "MIC": 372}
{"compound": "Cc1ccc(S(=O)(=O)N2CCN(C(=O)c3ccc(Br)cc3)CC2)cc1", "MIC": 302}
{"compound": "Oc1cc(Cc2ccccc2)ccc1Oc1ccc(Cl)cc1Cl", "IC50": 0.051, "MIC": 27}
{"compound": "Cc1ccc(C(=O)CC(=O)c2ccc(Cl)cc2)c(O)c1", "MIC": 13.8}
{"compound": "CC(C)Cc1ccc(Oc2ccc(Cl)cc2Cl)c(O)c1", "IC50": 0.096, "MIC": 60}
{"compound": "CCCCCc1ccc(Oc2ccccc2)c(O)c1", "IC50": 0.017, "MIC": 3.5}
{"compound": "CCCCCCCCCCCCCCc1ccc(Oc2ccccc2)c(O)c1", "IC50": 0.15, "MIC": 460}
{"compound": "O=C(c1cccs1)N1CCN(C2c3ccccc3-c3ccccc32)CC1", "MIC": 355}
{"compound": "Cc1ccc(C(=O)N2CCN(C3c4ccccc4-c4ccccc43)CC2)cc1", "IC50": 0.4, "MIC": "> 125"}
{"compound": "O=C(c1ccccc1)N1CCN(C2c3ccccc3-c3ccccc32)CC1", "IC50": 0.09, "MIC": "> 125"}
{"compound": "O=C(NCc1ccc(F)cc1)C1CC(=O)N(C2CCCCCCC2)C1", "note": "(stereo not drawn)", "MIC": 369}
{"compound": "CCc1ccc(O)c(/N=C/c2cc(Cl)cc(Cl)c2O)c1", "MIC": 206}
{"compound": "Cc1[nH]c2cc(C(=O)N3CCN(Cc4ccccc4)CC3)ccc2c1C", "MIC": 368}
{"compound": "O=[N+]([O-])c1ccc(Oc2cc(C(F)(F)F)ccc2Cl)cc1O", "MIC": 384}
{"compound": "CCCCCCc1ccc(Oc2ccccc2)c(O)c1", "IC50": 0.011, "MIC": 7.8}
{"compound": "Cc1ccc(/N=C/c2cc(Cc3ccccc3Cl)ccc2O)c(O)c1", "MIC": 182}
{"compound": "Cc1ccc(C(=O)N2CCN(c3cccc(Cl)c3)CC2)cc1C", "IC50": 0.99, "MIC": "> 125"}
{"compound": "CCCCCCc1ccc(C(=O)Oc2ccc(Cl)cc2)cc1", "MIC": 202}
{"compound": "O=C(C1CC(=O)N(C2CCCC2)C1)N1CCC(Cc2ccccc2)CC1", "note": "(stereo not drawn)", "MIC": 361}
{"compound": "COc1cccc(CNC(=O)CN2CCCN(Cc3ccc(Cl)cc3)S2(=O)=O)c1", "MIC": 146}
{"compound": "Cc1ccc(NC(=O)C2CC(=O)N(CCc3c[nH]c4ccc(Cl)cc34)C2)cc1", "note": "(stereo not drawn)", "MIC": 80.8}
{"compound": "CCc1ccc(C(=O)Oc2cccnc2)cc1", "MIC": 563}
{"compound": "CO[C@H]1/C=C/O[C@@]2(C)Oc3c(C)c(O)c4c(O)c(c(/C=N/N5CCN(C)CC5)c(O)c4c3C2=O)NC(=O)/C(C)=C\\C=C\\[C@H](C)[C@H](O)[C@@H](C)[C@@H](O)[C@@H](C)[C@H](OC(C)=O)[C@@H]1C", "note": "[RIFAMPIN]", "MIC": 0.01}
{"compound": "CCCCCc1ccc(OC(=O)c2ccc(Cl)cc2)cc1", "MIC": 106}
{"compound": "O=C(CCN1C(=O)c2ccccc2C1=O)N1CCN(C(c2ccccc2)c2ccccc2)CC1", "MIC": 141}
{"compound": "O=C(Nc1ccc(C(F)(F)F)cc1)NC1CC(=O)N(C2CCCC2)C1", "note": "(stereo not drawn)", "MIC": 180}
{"compound": "Oc1cc(CCCc2ccccc2)ccc1Oc1ccc(Cl)cc1Cl", "IC50": 0.05, "MIC": 50}
{"compound": "CN(Cc1c2ccccc2cc2ccccc12)C(=O)C1CC(=O)N(C2CCCCCCC2)C1", "note": "(stereo not drawn)", "IC50": 0.32, "MIC": 62.5}
{"compound": "Cc1ccc(OC(=O)c2ccc(Cl)cc2)cc1", "MIC": 259}
{"compound": "Oc1cc(CCc2ccccc2)ccc1Oc1ccc(Cl)cc1Cl", "IC50": 0.021, "MIC": 52}
{"compound": "O=C(c1ccc(F)cc1)N1CCN(C2c3ccccc3-c3ccccc32)CC1", "MIC": 85.9}
{"compound": "O=C(Nc1ccccc1O)c1ccc(Oc2ccc([N+](=O)[O-])cc2)cc1", "MIC": 5.7}
{"compound": "CN(C(=O)C1CC(=O)N(C2CCCCCC2)C1)c1cc(-c2ccccc2)c(O)c(-c2ccccc2)c1", "note": "(stereo not drawn)", "IC50": 0.36, "MIC": "> 125"}
{"compound": "Oc1cccc(Oc2c(F)c(F)nc(F)c2F)c1", "MIC": 247}
{"compound": "O=C1c2ccc(Oc3cccc([N+](=O)[O-])c3)cc2C(=O)N1c1ccccc1O", "MIC": 85}
{"compound": "CN(Cc1c2ccccc2cc2ccccc12)C(=O)C1CC(=O)N(C2CC3CCC2C3)C1", "note": "(stereo not drawn)", "IC50": 0.46, "MIC": 125}
{"compound": "CCCCCCCCc1ccc(Oc2ccccc2)c(O)c1", "IC50": 0.005, "MIC": 6.4}
{"compound": "O=C(Nc1cc(Br)cc(C(F)(F)F)c1)C1CC(=O)N(C2CCCCC2)C1", "note": "(stereo not drawn)", "IC50": 0.85, "MIC": 62.5}
{"compound": "CCCCc1ccc(Oc2ccc(Cl)cc2Cl)c(O)c1", "IC50": 0.091, "MIC": 30}
{"compound": "Cc1oc(-c2ccccc2)nc1CN1CCN(C(=O)c2ccccc2)CC1", "MIC": 187}
{"compound": "CCCCCCCc1ccc(C(=O)Oc2ccc([N+](=O)[O-])cc2)cc1", "MIC": 187}
